This note sets out measurements from ChEMBL document CHEMBL1154715, “Identification of benzofuro[2,3-b]quinoline derivatives as a new class of antituberculosis agents” (Eur J Med Chem, 2010).

Converted amounts (≈) assume the structure as drawn.

Experiment [1] relates to Mycobacterium tuberculosis. In words: Antitubercular activity against Mycobacterium tuberculosis H37Rv ATCC 27294 by microplate Alamar blue assay. In kind it is functional. Summed up:
(§1)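 M. tuberculosis H37Rv (ATCC 27294) in BACTEC 12B medium; broth microdilution, Microplate Alamar Blue readout. MIC taken as lowest concentration giving 90% reduction in fluorescence versus controls.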
(Alamar Blue is a resazurin reagent that responds to reducing activity.)

The subject of the next experiment is Vero. Put plainly: Cytotoxicity against african green monkey Vero cells after 72 hrs by MTT assay. In kind it is cell-based, Chlorocebus sabaeus. (Tetrazolium dyes change colour on reduction, which living cells bring about.)
The nature of experiment [2]: Selectivity index, ratio of IC50 for african green monkey Vero cells to MIC for Mycobacterial tuberculosis H37Rv ATCC 27294. In kind it is functional. Summed up: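 SI calculated as IC50/MIC, where MIC (H37Rv, Alamar Blue microdilution in BACTEC 12B medium) is the lowest concentration cutting fluorescence 90% versus controls.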
Experiment [3] deals with MCF7. In words: Cytotoxicity against human MCF7 cells at 20 ug/ml after 48 hrs by SRB assay. The format is functional. Summed up: (§2)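 MCF7, NCI-H460 and SF-268 cells were kept in RPMI-1640 with 5% fetal bovine serum, then seeded and preincubated in microtiter plates. Compound was added at two fixed concentrations and incubated for 48 h. The endpoint was sulforhodamine B protein staining, reported as percent growth of treated cells relative to untreated controls.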
A general note: In SRB staining, fixed cells bind dye roughly in proportion to their protein.

Experiment [4] deals with MCF7. Put plainly: Cytotoxicity against human MCF7 cells at 4 ug/ml after 48 hrs by SRB assay. In kind it is functional. Summed up: as §2
Experiment [5] deals with NCI-H460. In words: Cytotoxicity against human NCI-H460 cells at 20 ug/ml after 48 hrs by SRB assay. In kind it is functional. The essentials: as §2
Experiment [6] concerns NCI-H460. Put plainly: Cytotoxicity against human NCI-H460 cells at 4 ug/ml after 48 hrs by SRB assay. The format is functional. The essentials: as §2
For experiment [7], the system named is SF-268. Put plainly: Cytotoxicity against human SF268 cells at 20 ug/ml after 48 hrs by SRB assay. The format is functional. The essentials: as §2
For experiment [8], the system named is SF-268. Put plainly: Cytotoxicity against human SF268 cells at 4 ug/ml after 48 hrs by SRB assay. In kind it is functional. Summed up: as §2
For experiment [9], the system named is Mycobacterium tuberculosis. Put plainly: Antitubercular activity against Mycobacterium tuberculosis H37Rv ATCC 27294 at <0.2 ug/ml by microplate Alamar blue assay. The format is functional. Summed up: as §1

For the compound `c1ccc(Nc2c3ccccc3nc3oc4ccccc4c23)cc1`, the MIC in [1] is 5.35 µg/mL (≈ 17.2 µM). In addition, the IC50 in the experiment on Vero turned out to be 6.14 µg/mL (≈ 19.8 µM). In [2], the “Selectivity Index” value came to 1.15. Besides, the Activity is reported as 44% in the experiment on MCF7 [3]; 118% in the experiment with MCF7 [4]; 53% with NCI-H460 [5]; 104% in the experiment with NCI-H460 [6]; 76% in the experiment with SF-268 [7]; 118% with SF-268 [8].
Consider `CCOc1c2ccccc2nc2oc3ccccc3c12`, for which, in [1], it took 1.44 µg/mL (≈ 5.47 µM) to inhibit growth (MIC). The IC50 with Vero turned out to be 10.34 µg/mL (≈ 39.3 µM). For the same compound, the “Selectivity Index” value in experiment [2] is 7.18. The Activity is listed as 77% in the experiment on MCF7 [3]; 99% in the experiment on MCF7 [4]; 84% in the experiment on NCI-H460 [5]; 92% with NCI-H460 [6]; 90% with SF-268 [7]; 86% in the experiment with SF-268 [8].
For the compound `CC(=O)c1ccc(Nc2c3ccccc3nc3oc4ccccc4c23)cc1`, the MIC in experiment [1] was 14.6 µg/mL (≈ 41.3 µM). The Activity stood at 49% in the experiment with MCF7 [3]; 106% with MCF7 [4]; 20% with NCI-H460 [5]; 64% with NCI-H460 [6]; 63% in the experiment with SF-268 [7]; 109% with SF-268 [8].
As to `COc1ccc(Nc2c3ccccc3nc3oc4ccccc4c23)cc1`, the MIC in experiment [1] turned out to be 2.63 µg/mL (≈ 7.73 µM). The IC50 with Vero came out at 3.63 µg/mL (≈ 10.7 µM). Besides, the “Selectivity Index” value in experiment [2] stood at 1.38. Also, the Activity in the experiment with MCF7 [3] amounted to 35%; in the experiment with MCF7 [4], 109%; with NCI-H460 [5], 17%; in the experiment with NCI-H460 [6], 83%; in the experiment on SF-268 [7] it was 87%; with SF-268 [8], 111%.
With `CC(=O)c1ccc(Oc2c3ccccc3nc3oc4ccccc4c23)cc1`, the MIC in experiment [1] is greater than 100 µg/mL. Moreover, the Activity is listed as 88% with MCF7 [3]; 100% with MCF7 [4]; 62% in the experiment on NCI-H460 [5]; 104% in the experiment with NCI-H460 [6]; 100% in the experiment with SF-268 [7]; 104% with SF-268 [8].
Turning to `Nc1c2ccccc2nc2oc3ccccc3c12`, in experiment [1], the MIC was greater than 100 µg/mL. Moreover, the Activity was determined as 113% with MCF7 [3]; 114% in the experiment on MCF7 [4]; 107% with NCI-H460 [5]; 110% in the experiment with NCI-H460 [6]; 72% with SF-268 [7]; 84% with SF-268 [8].
Regarding `CNc1c2ccccc2nc2oc3ccccc3c12`, the MIC in experiment [1] is less than 0.2 µg/mL. This compound displayed an IC50 in the experiment with Vero of 5.55 µg/mL (≈ 22.4 µM). Further, the “Selectivity Index” value in [2] is given as greater than 27.75. The Activity amounted to 99% in the experiment with MCF7 [3]; 100% with MCF7 [4]; 99% in the experiment on NCI-H460 [5]; 102% in the experiment with NCI-H460 [6]; 86% with SF-268 [7]; 98% in the experiment on SF-268 [8].
In the case of `CN(C)c1c2ccccc2nc2oc3ccccc3c12`, in [1], the minimal inhibitory concentration (MIC) was less than 0.2 µg/mL. Moreover, the IC50 in the experiment on Vero is greater than 30 µg/mL. Besides, the “Selectivity Index” value in experiment [2] is listed as greater than 150. In addition, the Activity is listed as 48% in the experiment with MCF7 [3]; 87% in the experiment on MCF7 [4]; 76% in the experiment on NCI-H460 [5]; 108% in the experiment on NCI-H460 [6]; 91% with SF-268 [7]; 102% in the experiment on SF-268 [8].
For `COc1c2ccccc2nc2oc3ccccc3c12`, the “inhibition (INH)” value in experiment [9] turned out to be 99%. In [1], this compound yielded an MIC of less than 0.2 µg/mL. Also, the IC50 in the experiment on Vero was found to be 11.77 µg/mL (≈ 47.2 µM). Moreover, in experiment [2], the “Selectivity Index” value is given as greater than 58.85. Moreover, the Activity in the experiment on MCF7 [3] stood at 92%; in the experiment on MCF7 [4], 102%; in the experiment on NCI-H460 [5], 68%; in the experiment on NCI-H460 [6], 90%; in the experiment on SF-268 [7] it was 98%; in the experiment with SF-268 [8], 98%.
In turn, `COc1cccc(Nc2c3ccccc3nc3oc4ccccc4c23)c1` came in with an MIC in experiment [1] of 17.8 µg/mL (≈ 52.4 µM). In addition, the Activity was found to be 84% in the experiment on MCF7 [3]; 107% in the experiment with MCF7 [4]; 46% in the experiment with NCI-H460 [5]; 99% with NCI-H460 [6]; 60% with SF-268 [7]; 97% with SF-268 [8].
On to `c1ccc(Oc2c3ccccc3nc3oc4ccccc4c23)cc1`, for which the MIC in experiment [1] was greater than 100 µg/mL. Further, the Activity in the experiment with MCF7 [3] came to 64%; with MCF7 [4], 94%; in the experiment with NCI-H460 [5] it was 91%; in the experiment with NCI-H460 [6], 99%; in the experiment on SF-268 [7], 108%; with SF-268 [8] it was 108%.
For the compound `CO[C@H]1/C=C/O[C@@]2(C)Oc3c(C)c(O)c4c(O)c(c(/C=N/N5CCN(C)CC5)c(O)c4c3C2=O)NC(=O)/C(C)=C\C=C\[C@H](C)[C@H](O)[C@@H](C)[C@@H](O)[C@@H](C)[C@H](OC(C)=O)[C@@H]1C` [RIFAMPIN], in experiment [1], the MIC was 0.125 µg/mL (≈ 0.152 µM). The same compound displayed an IC50 in the experiment on Vero of 100 µg/mL (≈ 122 µM). The “Selectivity Index” value in [2] is recorded as 400.

Broadly, the MIC is the smallest concentration in the dilution series that meets the test's criterion for growth inhibition. What is called IC50 is the point on the concentration scale where inhibition reaches its midpoint.
